Measurements taken from ChEMBL document CHEMBL4145650, “Napabucasin and Related Heterocycle-Fused Naphthoquinones as STAT3 Inhibitors with Antiproliferative Activity against Cancer Cells” (J Nat Prod, 2018).
Activity calls are given as the source filed them. No cut-off for these calls is given here.

Key:
MDA-MB-231 [1] = experiment: Induction of superoxide generation in human MDA-MB-231 cells at 5 umol/L measured after 24 hrs in presence of NQO1 inhibitor dicoumarol by DHE staining based flow cytometry; type: functional, cell-based
Outline: (§1)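 Cells were treated with compound at 5 μmol/L or DMSO for 24 h, with or without dicoumarol preincubation (5 μmol/L, 30 min), then stained with DHE for 30 min. 2-OH-DHE fluorescence was read by flow cytometry and expressed relative to vehicle control. At least three independent measurements.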

K562 [2] = experiment: Induction of superoxide generation in human K562 cells at 5 umol/L measured after 24 hrs in presence of NQO1 inhibitor dicoumarol by DHE staining based flow cytometry; type: functional, cell-based; outline: as §1
MDA-MB-231 [3] = experiment: Cell cycle arrest in human MDA-MB-231 cells assessed as accumulation at G1 phase at 3 uM measured after 24 hrs by propidium iodide staining based flow cytometry (reference value: 62%); type: functional
MDA-MB-231 [4] = experiment: Cell cycle arrest in human MDA-MB-231 cells assessed as accumulation at sub-G0 phase at 1 uM measured after 24 hrs by propidium iodide staining based flow cytometry (reference value: 3%); type: functional
MDA-MB-231 [5] = experiment: Cell cycle arrest in human MDA-MB-231 cells assessed as accumulation at G2 phase at 10 uM measured after 24 hrs by propidium iodide staining based flow cytometry (reference value: 23%); type: functional
MDA-MB-231 [6] = experiment: Induction of apoptosis in human MDA-MB-231 cells assessed as viable cells at 10 umol/L measured after 6 hrs by annexin-V-FITC/7-AAD staining based flow cytometric analysis (reference value: 97 to 98%); type: functional; details: MDA-MB-231, 6 h, read-out: Activity
MDA-MB-231 [7] = experiment: Induction of apoptosis in human MDA-MB-231 cells assessed as late apoptotic cells at 10 umol/L measured after 6 hrs by annexin-V-FITC/7-AAD staining based flow cytometric analysis relative to control; type: functional
MDA-MB-231 [8] = experiment: Cell cycle arrest in human MDA-MB-231 cells assessed as accumulation at sub-G0 phase at 10 uM measured after 24 hrs by propidium iodide staining based flow cytometry (reference value: 3%); type: functional
MDA-MB-231 [9] = experiment: Cell cycle arrest in human MDA-MB-231 cells assessed as accumulation at G1 phase at 1 uM measured after 24 hrs by propidium iodide staining based flow cytometry (reference value: 62%); type: functional
MDA-MB-231 [10] = experiment: Induction of apoptosis in human MDA-MB-231 cells assessed as viable cells at 10 umol/L measured after 4 hrs by annexin-V-FITC/7-AAD staining based flow cytometric analysis (reference value: 97 to 98%); type: functional; details: MDA-MB-231, 4 h, read-out: Activity
MDA-MB-231 [11] = experiment: Cell cycle arrest in human MDA-MB-231 cells assessed as accumulation at sub-G0 phase at 30 uM measured after 24 hrs by propidium iodide staining based flow cytometry (reference value: 3%); type: functional
MDA-MB-231 [12] = experiment: Induction of apoptosis in human MDA-MB-231 cells assessed as late apoptotic cells at 10 umol/L measured after 8 hrs by annexin-V-FITC/7-AAD staining based flow cytometric analysis relative to control; type: functional
MDA-MB-231 [13] = experiment: Cell cycle arrest in human MDA-MB-231 cells assessed as accumulation at S phase at 3 uM measured after 24 hrs by propidium iodide staining based flow cytometry (reference value: 12%); type: functional
MDA-MB-231 [14] = experiment: Induction of apoptosis in human MDA-MB-231 cells assessed as early apoptotic cells at 10 umol/L measured after 8 hrs by annexin-V-FITC/7-AAD staining based flow cytometric analysis relative to control; type: functional
MDA-MB-231 [15] = experiment: Cell cycle arrest in human MDA-MB-231 cells assessed as accumulation at G2 phase at 3 uM measured after 24 hrs by propidium iodide staining based flow cytometry (reference value: 23%); type: functional
MDA-MB-231 [16] = experiment: Cell cycle arrest in human MDA-MB-231 cells assessed as accumulation at G1 phase at 30 uM measured after 24 hrs by propidium iodide staining based flow cytometry (reference value: 62%); type: functional
MDA-MB-231 [17] = experiment: Cell cycle arrest in human MDA-MB-231 cells assessed as accumulation at S phase at 30 uM measured after 24 hrs by propidium iodide staining based flow cytometry (reference value: 12%); type: functional
MDA-MB-231 [18] = experiment: Cell cycle arrest in human MDA-MB-231 cells assessed as accumulation at S phase at 1 uM measured after 24 hrs by propidium iodide staining based flow cytometry (reference value: 12%); type: functional
MDA-MB-231 [19] = experiment: Cell cycle arrest in human MDA-MB-231 cells assessed as accumulation at G2 phase at 1 uM measured after 24 hrs by propidium iodide staining based flow cytometry (reference value: 23%); type: functional
MDA-MB-231 [20] = experiment: Induction of apoptosis in human MDA-MB-231 cells assessed as viable cells at 10 umol/L measured after 8 hrs by annexin-V-FITC/7-AAD staining based flow cytometric analysis (reference value: 97 to 98%); type: functional; details: MDA-MB-231, 8 h, read-out: Activity
K562 [21] = experiment: Antiproliferative activity against human K562 cells measured after 48 hrs by MTT assay; type: functional, cell-based; details: K562, 48 h
Outline: (§2)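 Cells kept in 10% FBS medium with penicillin/streptomycin/L-glutamine at 37 °C, 5% CO2 (MDA-MB-231 in DMEM, K562 in RPMI 1640). Viability read by MTT reduction to formazan after 48 h of exposure. IC50 obtained by nonlinear regression against vehicle control, given as mean ±SD of three independent experiments (n = 2 where footnoted).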

MDA-MB-231 [22] = experiment: Induction of apoptosis in human MDA-MB-231 cells assessed as viable cells at 10 umol/L measured after 24 hrs by annexin-V-FITC/7-AAD staining based flow cytometric analysis (reference value: 97 to 98%); type: functional; details: MDA-MB-231, 24 h, read-out: Activity
MDA-MB-231 [23] = experiment: Cell cycle arrest in human MDA-MB-231 cells assessed as accumulation at sub-G0 phase at 3 uM measured after 24 hrs by propidium iodide staining based flow cytometry (reference value: 3%); type: functional
MDA-MB-231 [24] = experiment: Induction of apoptosis in human MDA-MB-231 cells assessed as early apoptotic cells at 10 umol/L measured after 6 hrs by annexin-V-FITC/7-AAD staining based flow cytometric analysis relative to control; type: functional
MDA-MB-231 [25] = experiment: Cell cycle arrest in human MDA-MB-231 cells assessed as accumulation at S phase at 10 uM measured after 24 hrs by propidium iodide staining based flow cytometry (reference value: 12%); type: functional
MDA-MB-231 [26] = experiment: Induction of apoptosis in human MDA-MB-231 cells assessed as late apoptotic cells at 10 umol/L measured after 24 hrs by annexin-V-FITC/7-AAD staining based flow cytometric analysis relative to control; type: functional
K562 [27] = experiment: Induction of superoxide generation in human K562 cells at 5 umol/L measured after 24 hrs by DHE staining based flow cytometry; type: functional, cell-based; outline: as §1
MDA-MB-231 [28] = experiment: Cell cycle arrest in human MDA-MB-231 cells assessed as accumulation at G1 phase at 10 uM measured after 24 hrs by propidium iodide staining based flow cytometry (reference value: 62%); type: functional
MDA-MB-231 [29] = experiment: Antiproliferative activity against human MDA-MB-231 cells measured after 48 hrs by MTT assay; type: functional, cell-based; details: MDA-MB-231, 48 h; outline: as §2
MDA-MB-231 [30] = experiment: Induction of superoxide generation in human MDA-MB-231 cells at 5 umol/L measured after 24 hrs by DHE staining based flow cytometry; type: functional, cell-based; outline: as §1
MDA-MB-231 [31] = experiment: Cell cycle arrest in human MDA-MB-231 cells assessed as accumulation at G2 phase at 30 uM measured after 24 hrs by propidium iodide staining based flow cytometry (reference value: 23%); type: functional
MDA-MB-231 [32] = experiment: Induction of apoptosis in human MDA-MB-231 cells assessed as viable cells at 10 umol/L measured after 2 hrs by annexin-V-FITC/7-AAD staining based flow cytometric analysis (reference value: 97 to 98%); type: functional; details: MDA-MB-231, 2 h, read-out: Activity
MDA-MB-231 [33] = experiment: Induction of apoptosis in human MDA-MB-231 cells assessed as early apoptotic cells at 10 umol/L measured after 24 hrs by annexin-V-FITC/7-AAD staining based flow cytometric analysis relative to control; type: functional
MDA-MB-231 [34] = experiment: Effect on total STAT3 level in human MDA-MB-231 cells at 0.1 to 30 umol/L after 4 hrs by HTRF assay; type: cell-based; details: mda-mb-231, 4 h
Outline: (§3)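 MDA-MB-231 cells (10^5/well) were left to adhere overnight, serum-starved for 4 h in DMEM, then treated with 0.1–30 μmol/L compound (0.5% final DMSO) for 4 h at 37 °C. Lysates were incubated 24 h at room temperature with Eu-cryptate/d2 antibody pairs for phospho-STAT3 (Y705) or total STAT3. The 665/620 nm HTRF ratio was taken and phospho/total normalized. EC50 was obtained by nonlinear regression.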

[35] = molecular target: T1, Signal transducer and activator of transcription 3 (Homo sapiens, UniProt P40763); experiment: Inhibition of STAT3 phosphorylation at Y705 in human MDA-MB-231 cells assessed as reduction in ratio of phosphorylated STAT3 to total STAT3 level after 4 hrs by HTRF assay; type: cell-based; outline: as §3
MDA-MB-231 [36] = experiment: Induction of apoptosis in human MDA-MB-231 cells assessed as late apoptotic cells at 10 umol/L measured after 4 hrs by annexin-V-FITC/7-AAD staining based flow cytometric analysis relative to control
[37] = molecular target: T1, Signal transducer and activator of transcription 3; experiment: Binding affinity to STAT3 in human MDA-MB-231 cells at 100 uM treated for 1 hr followed by thermolysin addition measured after 30 mins by DARTS-Western blot analysis; type: cell-based
Outline: (§4)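 A nondenaturing lysate of MDA-MB-231 cells (M-PER with protease and phosphatase inhibitors) was incubated with compound at 100 μmol/L or DMSO for 1 h at room temperature in the dark. TNC buffer pH 8.0 was added, then thermolysin (1:3000 of protein) for 30 min at room temperature; undigested controls were kept. Run on SDS-PAGE with 10 μg protein per lane, then Western blot with anti-STAT3.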

[38] = molecular target: T1, Signal transducer and activator of transcription 3; experiment: Inhibition of STAT3 phosphorylation at Y705 in human MDA-MB-231 cells after 4 hrs by HTRF assay; type: cell-based; outline: as §3
MDA-MB-231 [39] = experiment: Induction of apoptosis in human MDA-MB-231 cells assessed as increase in early apoptotic cells at 10 umol/L measured after 4 to 24 hrs by annexin-V-FITC/7-AAD staining based flow cytometric analysis; type: functional, cell-based
[40] = molecular target: T1, Signal transducer and activator of transcription 3; experiment: Binding affinity to STAT3 in human MDA-MB-231 cells at 100 uM measured after 1 hr by DARTS-Western blot analysis; type: cell-based; outline: as §4
MDA-MB-231 [41] = experiment: Induction of apoptosis in human MDA-MB-231 cells assessed as late apoptotic cells at 10 umol/L measured after 4 hrs by annexin-V-FITC/7-AAD staining based flow cytometric analysis relative to control; type: functional

T1 sequence (P40763 whole entry): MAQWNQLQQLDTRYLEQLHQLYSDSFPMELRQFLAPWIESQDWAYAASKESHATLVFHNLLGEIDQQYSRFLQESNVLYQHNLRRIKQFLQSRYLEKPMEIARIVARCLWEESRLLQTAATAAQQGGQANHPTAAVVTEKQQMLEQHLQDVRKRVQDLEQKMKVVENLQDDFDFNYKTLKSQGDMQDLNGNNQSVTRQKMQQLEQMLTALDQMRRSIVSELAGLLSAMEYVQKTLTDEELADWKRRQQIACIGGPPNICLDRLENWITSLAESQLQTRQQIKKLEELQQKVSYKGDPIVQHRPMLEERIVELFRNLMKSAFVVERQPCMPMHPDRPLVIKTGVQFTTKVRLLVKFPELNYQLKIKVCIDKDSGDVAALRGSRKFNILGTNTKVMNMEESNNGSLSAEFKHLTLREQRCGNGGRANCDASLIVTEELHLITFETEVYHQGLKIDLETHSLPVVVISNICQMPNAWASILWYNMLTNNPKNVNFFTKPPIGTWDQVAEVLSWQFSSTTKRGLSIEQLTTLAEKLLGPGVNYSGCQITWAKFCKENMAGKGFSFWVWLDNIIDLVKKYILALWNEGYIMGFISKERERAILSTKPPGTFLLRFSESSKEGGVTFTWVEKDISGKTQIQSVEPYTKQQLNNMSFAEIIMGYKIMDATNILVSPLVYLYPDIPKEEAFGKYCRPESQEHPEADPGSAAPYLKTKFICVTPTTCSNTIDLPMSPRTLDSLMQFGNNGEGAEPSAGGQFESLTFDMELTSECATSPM

SMILES | Activity (K562 [2]) | Activity (MDA-MB-231 [3]) | Activity (MDA-MB-231 [4]) | Activity (MDA-MB-231 [5]) | viability at 10 µM (MDA-MB-231 [6]) | Activity (MDA-MB-231 [8]) | Activity (MDA-MB-231 [9]) | viability at 10 µM (MDA-MB-231 [10]) | Activity (MDA-MB-231 [11]) | Activity (MDA-MB-231 [12]) | Activity (MDA-MB-231 [13]) | Activity (MDA-MB-231 [15]) | Activity (MDA-MB-231 [16]) | Activity (MDA-MB-231 [17]) | Activity (MDA-MB-231 [18]) | Activity (MDA-MB-231 [19]) | viability at 10 µM (MDA-MB-231 [20]) | IC50 (K562 [21]) | viability at 10 µM (MDA-MB-231 [22]) | Activity (MDA-MB-231 [23]) | also measured
CC1(C)CCC2=C(O1)c1ccccc1C(=O)C2=O [LAPACHONE] | inactive | 63% | 4% | 27% | 90% | 3% | 62% | 93% | 3% | 8% | 14% | 21% | 57% | 16% | 14% | 20% | 86% | 1600 nM | 38% | 3% | Activity (MDA-MB-231 [1]): inactive; Activity (MDA-MB-231 [7]): 7%; Activity (MDA-MB-231 [14]): 7%; Activity (MDA-MB-231 [24]): 4%; Activity (MDA-MB-231 [25]): 18%; Activity (MDA-MB-231 [26]): 48%; Activity (K562 [27]): inactive; Activity (MDA-MB-231 [28]): 53%; IC50 (MDA-MB-231 [29]): 4300 nM; Activity (MDA-MB-231 [30]): inactive; Activity (MDA-MB-231 [31]): 24%; viability at 10 µM (MDA-MB-231 [32]): 97%; Activity (MDA-MB-231 [33]): 15%
CC(=O)c1cc2c(o1)-c1ccccc1C(=O)C2=O | inactive | 59% | 3% | 20% | 83% | inactive | 60% | 82% | 5% | 31% | 13% | 23% | 60% | 15% | 14% | 23% | 67% | 1100 nM | 9% | 5% | Activity (MDA-MB-231 [34]): Non-Toxic; EC50 [35]: 800 nM; Activity (MDA-MB-231 [36]): 14%; Activity [37]: Active; EC50 [38]: 870 nM; Activity (MDA-MB-231 [39]): inactive; Activity (MDA-MB-231 [25]): 15%; Activity (MDA-MB-231 [26]): 89%; Activity (MDA-MB-231 [28]): 63%; IC50 (MDA-MB-231 [29]): 740 nM; Activity [40]: inactive; Activity (MDA-MB-231 [31]): 20%; Activity (MDA-MB-231 [41]): 14%; viability at 10 µM (MDA-MB-231 [32]): 93%
